Assay results as given in ChEMBL document CHEMBL3734694, “Design, synthesis, and anticancer evaluation of long-chain alkoxylated mono-carbonyl analogues of curcumin” (Eur J Med Chem, 2015).

Experiments:
CT26 [1] = experiment: Cytotoxicity against mouse CT26 cells at 10 uM assessed as inhibition of cell proliferation incubated for 72 hrs by MTS assay; type: functional; settings: CT26, 72 h
Summary of the method: (§1)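 Single-concentration MTS screen at 10 μM. Cells in RPMI-1640 with 10% FBS, seeded at 4000 cells/well in triplicate, attached overnight, then exposed for 72 h at 37°C, 5% CO2. MTS for 4 h; absorbance 490 nm. Reported as % inhibition.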

[2] = Cytotoxicity against human SW620 cells assessed as inhibition of cell proliferation at 10 uM incubated for 72 hrs by MTS assay; type: functional; settings: SW-620, 72 h; summary of the method: as §1
[3] = Cytotoxicity against human SGC7901 cells assessed as inhibition of cell proliferation at 10 uM incubated for 72 hrs by MTS assay; type: functional; settings: SGC-7901, 72 h; summary of the method: as §1
[4] = Cytotoxicity against human MGC803 cells assessed as inhibition of cell proliferation at 10 uM incubated for 72 hrs by MTS assay; type: functional; settings: MGC-803, 72 h; summary of the method: as §1
[5] = Cytotoxicity against human SGC7901 cells assessed as inhibition of cell proliferation incubated for 72 hrs by MTS assay; type: functional, cell-based; settings: SGC-7901, 72 h
Summary of the method: (§2)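 Cells in RPMI-1640 with 10% heat-inactivated FBS at 37°C, 5% CO2. Seeded at 4000 cells/well in triplicate and attached overnight. Exposed to various concentrations for 72 h. MTS added for a further 4 h; absorbance at 490 nm. IC50 = concentration for 50% growth inhibition, as mean ± SEM of three independent tests.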

CT26 [6] = experiment: Cytotoxicity against mouse CT26 cells assessed as inhibition of cell proliferation incubated for 72 hrs by MTS assay; type: functional, cell-based; settings: CT26, 72 h; summary of the method: as §2
[7] = Cytotoxicity against human MGC803 cells assessed as inhibition of cell proliferation incubated for 72 hrs by MTS assay; type: functional, cell-based; settings: MGC-803, 72 h; summary of the method: as §2
[8] = Cytotoxicity against human SW620 cells assessed as inhibition of cell proliferation incubated for 72 hrs by MTS assay; type: functional, cell-based; settings: SW-620, 72 h; summary of the method: as §2
[9] = Cytotoxicity against human GES-1 cells assessed as inhibition of cell proliferation incubated for 72 hrs by MTS assay; type: functional, cell-based; settings: GES1, 72 h; summary of the method: as §2

Row | SMILES | inhibition at 10 µM (CT26 [1]) | inhibition at 10 µM [2] | inhibition at 10 µM [3] | inhibition at 10 µM [4] | IC50 [5] | IC50 (CT26 [6]) | IC50 [7] | IC50 [8] | IC50 [9]
1 | COc1cc(/C=C/C(=O)/C=C/c2ccc(C(C)(C)C)cc2)ccc1OCCCN1CCOCC1 | 90.7% | 84.8% | 76.2% | 84.2% | 2.77 µM | 3.26 µM | 2.45 µM | 1.62 µM | 3.03 µM
2 | COc1cc(/C=C2\CC/C(=C\c3ccccc3C(F)(F)F)C2=O)ccc1OCCCN1CCOCC1 | 4.71% | 34.9% | 29.7% | 4.98% |  |  |  |  | 
3 | COc1ccc(/C=C2\CCC/C(=C\c3ccc(OCCCN4CCOCC4)c(OC)c3)C2=O)cc1OC | 86.5% | 83.6% | 86.4% | 89.8% | 2.87 µM | 2.99 µM | 8.61 µM | 3.81 µM | 8.17 µM
4 | COc1cc(/C=C2\CCC/C(=C\c3ccc(OCCCN4CCN(C)CC4)c(OC)c3)C2=O)ccc1OCCCBr | 37.3% | 48.1% | 15.7% | -7.15% |  |  |  |  | 
5 | COc1ccccc1/C=C/C(=O)/C=C/c1ccc(OCCBr)c(OC)c1 | 70.5% | 83.7% | 78.7% | 76.2% | 4.52 µM | 4.51 µM | 5.52 µM | 4.43 µM | 4.04 µM
6 | COc1cc(/C=C/C(=O)CC(=O)/C=C/c2ccc(O)c(OC)c2)ccc1O [CURCUMIN] |  |  |  |  | 24.4 µM | 7.7 µM | 31.4 µM | 12.5 µM | 27.9 µM
7 | COc1cc(/C=C2\CC/C(=C\c3ccc(OCCCN4CCCCC4)c(OC)c3)C2=O)ccc1OCCCBr | 90.2% | 84.5% | 89% | 91.4% | 5.08 µM | 3.86 µM | 7.31 µM | 4.47 µM | 7.03 µM
8 | COc1cc(/C=C/C(=O)/C=C/c2ccc(OCCCN3CCOCC3)c(OC)c2)ccc1OCCCN1CCOCC1 | 89.7% | 84% | 67.5% | 44.5% |  |  |  |  | 
9 | COc1cc(/C=C2\CCC/C(=C\c3ccc(OCCCN4CCOCC4)c(OC)c3)C2=O)ccc1OCCCN1CCOCC1 | 93.3% | 85.7% | 81.8% | 78.1% | 4.96 µM | 2.69 µM | 2.06 µM | 1.98 µM | 3.02 µM
10 | O=C1/C(=C/c2ccc(OCCBr)cc2)CCC/C1=C\c1ccc(OCCBr)cc1 | 58.3% | 0.12% | 10.8% | 0.05% |  |  |  |  | 
11 | COc1cc(/C=C2\CCC/C(=C\c3ccc(OCCCN4CCCCC4)c(OC)c3)C2=O)ccc1OCCCBr | 61.2% | 50% | 24.4% | 26.9% |  |  |  |  | 
12 | COc1cc(/C=C/C(=O)/C=C/c2c(C)cc(C)cc2C)ccc1OCCCN1CCOCC1 | 89.6% | 83.6% | 78.1% | 80.7% | 7.67 µM | 7.01 µM | 8.46 µM | 3.38 µM | 8.06 µM
13 | CCN(CC)CCCOc1ccc(/C=C2\CCC/C(=C\c3ccc(OCCCBr)c(OC)c3)C2=O)cc1OC | 92.3% | 85.3% | 86.4% | 87% | 11.9 µM | 12.8 µM | 15.5 µM | 4.65 µM | 14.1 µM
14 | COc1cc(/C=C2\CCC/C(=C\c3ccc(OCCBr)c(OC)c3)C2=O)ccc1OCCBr | 77.3% | 66.3% | 69.2% | 58.4% | 6.26 µM | 9.85 µM | 7.72 µM | 6.26 µM | 3.56 µM
15 | COc1cc(/C=C/C(=O)/C=C/c2ccccc2C(F)(F)F)ccc1OCCCN1CCOCC1 | -24% | -3.21% | 3.22% | -2.85% |  |  |  |  | 
16 | COc1cc(/C=C2\CC/C(=C\c3ccc(OCCCn4ccnc4)c(OC)c3)C2=O)ccc1OCCCBr | 87.1% | 65.7% | 14% | 7.1% |  |  |  |  | 
17 | COc1ccccc1/C=C1\CCC/C(=C\c2ccc(OCCCN3CCOCC3)c(OC)c2)C1=O | 31.6% | 22.9% | -0.33% | 2.3% |  |  |  |  | 
18 | COc1cc(OC)c(/C=C/C(=O)/C=C/c2ccc(OCCCN3CCOCC3)c(OC)c2)c(OC)c1 | 65.8% | 33.9% | 9.22% | 5.96% |  |  |  |  | 
19 | COc1ccc(/C=C/C(=O)/C=C/c2ccc(OCCCN3CCOCC3)c(OC)c2)c(F)c1 | 67.6% | 79.3% | 51.6% | 3.64% |  |  |  |  | 
20 | COc1cc(/C=C/C(=O)/C=C/c2ccccc2Cl)ccc1OCCCN1CCOCC1 | 87.2% | 81.6% | 75.3% | 38.5% |  |  |  |  | 
21 | COc1cc(/C=C2\CC/C(=C\c3ccc(OCCBr)c(OC)c3)C2=O)ccc1OCCBr | 58.6% | 38.5% | 20.4% | 8.38% |  |  |  |  | 
22 | COc1cc(/C=C2\CCC/C(=C\c3ccc(OCCCN4CCN(C)CC4)c(OC)c3)C2=O)ccc1OCCCN1CCN(C)CC1 | 109% | 86.7% | 84.8% | 77.5% | 1.88 µM | 2.01 µM | 1.94 µM | 1.04 µM | 3.27 µM
23 | COc1cc(/C=C2\CCC/C(=C\c3ccc(OCCCN4CCCCC4)c(OC)c3)C2=O)ccc1OCCCN1CCCCC1 | 93.2% | 86.9% | 82.8% | 76.9% | 2.32 µM | 2.42 µM | 2.92 µM | 2.49 µM | 6.35 µM
24 | COc1cc(/C=C2\CC/C(=C\c3ccc(OCCCBr)c(OC)c3)C2=O)ccc1OCCCBr | 71% | 27.4% | 6.48% | 5.56% |  |  |  |  | 
25 | CCCN(CCC)CCCOc1ccc(/C=C2\CCC/C(=C\c3ccc(OCCCN(CCC)CCC)c(OC)c3)C2=O)cc1OC | 8.04% | 10.3% | 2.83% | -18.4% |  |  |  |  | 
26 | COc1cc(/C=C2\CCC/C(=C\c3cccc(OC)c3OC)C2=O)ccc1OCCCN1CCOCC1 | 57.2% | 22.5% | -6.53% | -9.26% |  |  |  |  | 
27 | COc1cc(/C=C2\CCC/C(=C\c3ccc(OCCCBr)c(OC)c3)C2=O)ccc1OCCCBr | 49.8% | 61.2% | 18.9% | -8.68% |  |  |  |  | 
28 | O=C1/C(=C/c2ccc(OCCBr)cc2)CC/C1=C\c1ccc(OCCBr)cc1 | 88.1% | 78.5% | 76% | 52% |  |  |  |  | 
